According to PMC10968941 (International Journal of Nanomedicine, 2024):

How the values were obtained:
Caco-2 cells = test: Caco-2 permeability assay; assay type: in vitro ADME, human; conditions: Caco-2 Transwell, apical to basolateral, RP-HPLC
Method in brief: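 Caco-2 cells seeded at 1 × 10^5 cells/well on 0.4 µm Transwell membranes and grown to a monolayer checked by TEER. Medium replaced with HBSS before dosing.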

[1] = target: pepsin from porcine stomach mucosa (Sus scrofa, UniProt P00791); test: Stability test in simulated gastric fluid; assay type: in vitro ADME; conditions: 37°C; for Degradation in simulated gastric fluid with pepsin: up to 120 min
Chain of pepsin from porcine stomach mucosa (P00791 60-385): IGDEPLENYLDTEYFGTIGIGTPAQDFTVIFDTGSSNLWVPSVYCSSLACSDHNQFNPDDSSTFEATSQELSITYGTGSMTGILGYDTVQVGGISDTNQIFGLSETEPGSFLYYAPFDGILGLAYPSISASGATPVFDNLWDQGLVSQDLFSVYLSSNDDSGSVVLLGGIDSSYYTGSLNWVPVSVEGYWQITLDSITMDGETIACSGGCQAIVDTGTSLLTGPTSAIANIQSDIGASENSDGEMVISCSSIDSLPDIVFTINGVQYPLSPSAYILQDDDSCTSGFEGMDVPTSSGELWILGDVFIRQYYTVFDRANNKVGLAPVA
Method in brief: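 Simulated gastric fluid: 200 mg NaCl and 64 mg porcine pepsin in 100 mL water plus 0.7 mL HCl, pH 1.2. Peptide (10 mg/mL in 0.1 M ammonium bicarbonate, 0.1 mL) mixed with 0.9 mL SGF at 37°C. Sampled at 0, 5, 15, 30, 60 and 120 min; quenched with 0.2 M NaOH; analysed by RP-HPLC. PEG 200, 400, 1000 or 4000 tested at 0%, 20% and 40% in SGF.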

**Q.** For `CCCCCCCCCCCCCCCC(=O)N[C@@H](CCC(=O)NCCCC[C@H](NC(=O)[C@H](C)NC(=O)[C@H](C)NC(=O)[C@H](CCC(N)=O)NC(=O)CNC(=O)[C@H](CCC(=O)O)NC(=O)[C@H](CC(C)C)NC(=O)[C@H](Cc1ccc(O)cc1)NC(=O)[C@H](CO)NC(=O)[C@H](CO)NC(=O)[C@@H](NC(=O)[C@H](CC(=O)O)NC(=O)[C@H](CO)NC(=O)[C@@H](NC(=O)[C@H](Cc1ccccc1)NC(=O)[C@@H](NC(=O)CNC(=O)[C@H](CCC(=O)O)NC(=O)[C@H](C)NC(=O)[C@@H](N)Cc1cnc[nH]1)[C@@H](C)O)[C@@H](C)O)C(C)C)C(=O)N[C@@H](CCC(=O)O)C(=O)N[C@@H](Cc1ccccc1)C(=O)N[C@H](C(=O)N[C@@H](C)C(=O)N[C@@H](Cc1c[nH]c2ccccc12)C(=O)N[C@@H](CC(C)C)C(=O)N[C@H](C(=O)N[C@@H](CCCNC(=N)N)C(=O)NCC(=O)N[C@@H](CCCNC(=N)N)C(=O)NCC(=O)O)C(C)C)[C@@H](C)CC)C(=O)O` [LG, liraglutide], which “LG at the basolateral side after 2 h treatment” value (Caco-2 cells) is on record?
**A.** The value was “undetected”.

**Q.** What about the “Degradation in simulated gastric fluid with pepsin” value ([1]; SGF pH 1.2 with pepsin) of the same compound?
**A.** Its value is “rapid degradation”.

**Q.** What about the “Degradation in simulated gastric fluid with pepsin” value ([1]; SGF pH 1.2 with pepsin, listed as free LG) of the same compound?
**A.** The value was “fully degraded”.

**Q.** What about the “Degradation in simulated gastric fluid in the absence of pepsin” value ([1]; SGF pH 1.2 without pepsin) of the same compound?
**A.** The value was “degradation was not observed”.

**Q.** What about the “Time to entire degradation in simulated gastric fluid, LG with PEG 1000” value ([1]; formulation containing PEG 1000, SGF pH 1.2 with pepsin) of the same compound?
**A.** Its value is at most 60 min.

**Q.** And the “Time to entire degradation in simulated gastric fluid, LG with PEG 4000” value ([1]; formulation containing PEG 4000, SGF pH 1.2 with pepsin)?
**A.** Its value is at most 60 min.
